Laboratory results as given in ChEMBL document CHEMBL2331370, “Structure and absolute configuration of fumiquinazoline L, an alkaloid from a gorgonian-derived Scopulariopsis sp. fungus” (J Nat Prod, 2013).
Active and inactive are the calls of the source. No cut-off for these calls is given here.

How the values were obtained:
Vibrio anguillarum = assay: Antibacterial activity against Vibrio anguillarum ATCC 19019 at 50 uM after 24 hrs by serial dilution technique; assay type: functional, organism-based
In short: (§1)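 Broth serial dilution MIC in 96-well plates. Compound given as DMSO stock. Strains grown overnight at 37 °C in LB broth, then diluted to 106 cfu/mL. Positive control ciprofloxacin; DMSO as negative control; LB broth as blank. Incubation 37 °C, 24 h, then plates read at 630 nm.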

Escherichia coli = assay: Antibacterial activity against Escherichia coli ATCC 25922 at 50 uM after 24 hrs by serial dilution technique; assay type: functional, organism-based; in short: as §1
Staphylococcus aureus = assay: Antibacterial activity against Staphylococcus aureus ATCC 27154 at 50 uM after 24 hrs by serial dilution technique; assay type: functional, organism-based; in short: as §1
Micrococcus = assay: Antibacterial activity against Micrococcus tetragenus ATCC 13623 at 50 uM after 24 hrs by serial dilution technique; assay type: functional, organism-based; in short: as §1
Bacillus cereus = assay: Antibacterial activity against Bacillus cereus ACCC 11077 at 50 uM after 24 hrs by serial dilution technique; assay type: functional, organism-based; in short: as §1
Micrococcus luteus = assay: Antibacterial activity against Micrococcus luteus ATCC 49732 at 50 uM after 24 hrs by serial dilution technique; assay type: functional, organism-based; in short: as §1
Vibrio parahaemolyticus = assay: Antibacterial activity against Vibrio parahaemolyticus ATCC 17802 after 24 hrs by serial dilution technique; assay type: functional; details: ATCC 17802, 24 h; in short: as §1
Staphylococcus = assay: Antibacterial activity against Staphylococcus albus ATCC 8799 after 24 hrs by serial dilution technique; assay type: functional; details: ATCC 8799, 24 h; in short: as §1
Bacillus subtilis = assay: Antibacterial activity against Bacillus subtilis ATCC 6633 after 24 hrs by serial dilution technique; assay type: functional; details: ATCC 6633, 24 h; in short: as §1
K562 = assay: Cytotoxicity against human K562 cells at 100 uM after 6 days by MTT assay; assay type: functional, cell-based
Bel-7402 = assay: Cytotoxicity against human Bel7402 cells at 100 uM after 6 days by MTT assay; assay type: functional, cell-based
SGC-7901 = assay: Cytotoxicity against human SGC7901 cells at 100 uM after 6 days by MTT assay; assay type: functional, cell-based
A549 = assay: Cytotoxicity against human A549 cells after 6 days by MTT assay; assay type: functional, cell-based; details: A549, 144 h
SPC-A1 = assay: Cytotoxicity against human SPC-A1 cells at 100 uM after 6 days by MTT assay; assay type: functional, cell-based

MIC (Staphylococcus): > 50 µM
MIC (Bacillus subtilis): > 50 µM
Structure (SMILES): CC(C)[C@@H]1N[C@@H]2N(C1=O)c1ccccc1[C@]21C[C@@H]2C(=O)N[C@](C)(O1)c1nc3ccccc3c(=O)n12 [FUMIQUINAZOLINE L]
Activity (Vibrio anguillarum): inactive
Activity (Escherichia coli): inactive
Activity (Staphylococcus aureus): inactive
Activity (Micrococcus): inactive
Activity (Bacillus cereus): inactive
Activity (Micrococcus luteus): inactive
MIC (Vibrio parahaemolyticus): > 50 µM
Activity (K562): inactive
Activity (Bel-7402): inactive
Activity (SGC-7901): inactive
IC50 (A549): > 10 µM
Activity (SPC-A1): inactive
